KCNQ1 block = inhibitors of human KCNQ1 channel, primary screen, cell-based, thallium flux, high-throughput; Potassium voltage-gated channel subfamily KQT member 1 (Homo sapiens), P51787; CHO-K1 KCNQ1, FluxOR thallium flux fluorescence; active compounds read high; B-score at 10 µM; hit rate 1.3% among 310,000; AID 2642, 2010;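 active = compounds whose thallium flux B-score, printed positive for inhibition, exceeds three library SD while starting fluorescence stays within three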;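 note: channel opened by potassium depolarization with thallium stimulus after 20 min compound exposure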
Kir21 block = inhibitors of mouse Kir2.1 inward-rectifier potassium channel; Inward rectifier potassium channel 2 (Mus musculus), P35561; HEK293-Kir2.1, FluxOR thallium flux fluorescence; active compounds read low; B-score at 10 µM; hit rate 0.85% among 310,000;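 active = fluorescence ratio B-score at or below minus 3 SD of library scores, with starting-brightness B-score within 2 SD, cut at about -4.2 in these data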;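 note: channel flux triggered by added potassium and thallium sulfate stimulus; B-score of peak minus minimum fluorescence over baseline after thallium stimulus; more negative B-score means stronger Kir2.1 block with less thallium influx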
KCNQ1 act = potentiators or activators of KCNQ1 channel, primary screen, cell-based, thallium flux, high-throughput; Potassium voltage-gated channel subfamily KQT member 1 (Homo sapiens), P51787; CHO-K1 KCNQ1, thallium flux FluxOR fluorescence; active compounds read high; B-score at 10 µM; hit rate 0.35% among 310,000;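 active = fluorescence ratio B-score, a plate-corrected score, at least three library SD, with initial intensity B-score within 5 SD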
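System: Stable KCNQ1 CHO-K1 line | Incubation: 90 min dye loading and 20 min compound exposure, both at room temperature | Measure: Ratio B score | Medium: Assay buffer for compound exposure, DMSO matched across wells | Compound dosing: Single-concentration screen | Probe or stimulus: K+/Tl+ depolarizing stimulus | Measured by: Kinetic FluxOR fluorescence, 10 s baseline plus 110 s post-stimulus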
KCNK3 inh = human KCNK3 channel inhibitors, primary screen, CHO cells, FluxOR thallium flux, B-score. Potassium channel subfamily K member 3 (Homo sapiens), O14649. FluxOR fluorescence; active compounds read low. B-score at 10 µM. hit rate 0.84% among 340,000. AID 602410, 2012;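 active = B-score under library mean minus 4 SD, starting fluorescence ratio at most library mean plus 5 SD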;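 note: more negative B-score means stronger inhibition of thallium flux through KCNK3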
Target sequence (O14649 whole entry, looked up): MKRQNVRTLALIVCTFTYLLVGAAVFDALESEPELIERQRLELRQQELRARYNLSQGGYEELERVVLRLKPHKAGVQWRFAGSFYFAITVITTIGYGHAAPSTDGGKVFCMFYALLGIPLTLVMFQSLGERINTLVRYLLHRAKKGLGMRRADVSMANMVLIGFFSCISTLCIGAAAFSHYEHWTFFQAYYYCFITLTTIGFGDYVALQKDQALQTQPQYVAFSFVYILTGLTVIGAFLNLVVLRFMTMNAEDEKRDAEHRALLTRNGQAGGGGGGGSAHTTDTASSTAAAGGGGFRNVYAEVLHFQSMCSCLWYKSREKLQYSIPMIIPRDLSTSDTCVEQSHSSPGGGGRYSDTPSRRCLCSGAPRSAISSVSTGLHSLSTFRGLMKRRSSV
hERG rescue = hERG rescue from dofetilide block, primary screen, cell-based, CHO-hERG, FluxOR thallium flux, dofetilide IC70; AID 1511, 2009; dofetilide IC70 present; hit rate 0.51% among 310,000; activation (rescue from dofetilide block), less the hit threshold, % at 10 µM;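 active = activation above the mean of controls blocked by dofetilide plus 5 SD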;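 note: thallium influx through hERG after potassium depolarization seen as dye fluorescence rise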
KCNK9 inh = KCNK9 potassium channel inhibitors, primary screen, HEK293 cells, thallium flux. B-score at 10 µM. FluxOR thallium flux fluorescence; active compounds read low. AID 488922, 2010. hit rate 1.2% among 310,000;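 active = ratio B-score over 3 SD below the library mean, with starting fluorescence within 5 SD of its mean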;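 note: negative B-score means less thallium flux so channel inhibition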
KCNK3 confirm = retest of human KCNK3 channel inhibitors, confirmation, CHO cells, FluxOR thallium flux, triplicate; shares compounds with KCNK3 inh; hit rate 99% among 2,400; ratio percent of control, % at 10 µM; FluxOR fluorescence; 0% buffer, 100% carvedilol maximal block;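 active = ratio percent of control, averaged over triplicates, above buffer control mean plus 5 SD, cut at about 64% in these data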;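 note: ratio is the fluorescence rise from min to max over baseline after thallium stimulus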
KCNK3 uninduced = thallium flux inhibition in non-induced cells, primary screen, counter-screen for KCNK3 inhibitor project, cell-based, non-induced KCNK3 line, FluxOR thallium, triplicate; shares compounds with KCNK3 inh; non-induced KCNK3 parental cells; active compounds read low; thallium flux ratio (lower = more inhibition) at 10 µM; hit rate 40% among 2,400;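 active = thallium flux ratio, averaged over three wells, more than 5 SD below the buffer control mean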;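 note: host cells are CHO cells without KCNK3 induction; ratio is peak minus trough fluorescence over baseline then normalized to buffer controls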
* hit, by the source's call; i = inactive; / = no result shown. Only some compounds are listed: those with a hit (about 3.7% of all), similar ones and a draw of the others.

SMILES | KCNQ1 block | Kir21 block | KCNQ1 act | KCNK3 inh | hERG rescue | KCNK9 inh | KCNK3 confirm | KCNK3 uninduced
COc1ccc(/C=C2\SC(=O)N(CC(=O)Nc3ccc(F)cc3)C2=O)cc1O | i | -0.12 | i | i | -5 | i | / | /
N#Cc1ccccc1Sc1ccccc1C(=O)OCc1nnc(-c2ccccc2)o1 | i | -0.73 | i | -9.9* | -8 | i | 78* | i
C=CCOc1c(OC)cc(/C=N/Nc2cccc(C(=O)O)c2)c(Br)c1Br | i | 0.99 | i | i | -5 | i | / | /
CCC1CCCCN1S(=O)(=O)c1ccc(NC(=O)C2CCCO2)cc1 (configuration not stated) | i | 1 | i | i | -7 | i | / | /
CCc1ccc2c(CN(C)Cc3ccc(OC(F)F)c(OC)c3)cc(=O)oc2c1 | i | 2.4 | i | -16* | -5 | i | 128* | 0.15*
CCc1cccc2c1NC(=O)C21OCCO1 | i | 0.85 | i | i | -6 | i | / | /
Cn1c(C(=O)O)c(S(=O)(=O)c2ccc(Cl)cc2)c2ccccc21 | i | -0.38 | i | i | -14 | i | / | /
N#Cc1nc(COc2ccc(Br)cc2)oc1N1CCCCCC1 | i | 0.33 | i | -15* | -7 | i | 82* | i
COC(=O)c1ccc(/C=N/NC(=O)CC(=O)NCc2cccnc2)cc1 | i | -0.84 | i | i | -8 | i | / | /
CCC(C)N(C(=O)CSc1nc2ccc(OC)cc2[nH]1)C1CCS(=O)(=O)C1 (configuration not stated) | i | -0.23 | i | i | -16 | i | / | /
Cc1ccc(C2N(c3ccc(Cl)cc3)C(=O)N3CCCN23)cc1 (configuration not stated) | i | 0.6 | i | -9.6* | -10 | i | 90* | i
O=c1sc2ccccc2n1COc1ccc(Cl)cc1 | i | 2.1 | i | -9.1* | -4 | i | 124* | 0.15*
C=CCCC(=O)N1CCCC(C(=O)c2cccc(OC)c2)C1 (configuration not stated) | i | 0.25 | i | i | 1 | i | / | /
CCN(CC(=O)NCc1ccc(F)cc1)C(=O)C(C)Oc1cccc(Cl)c1 (configuration not stated) | / | / | / | i | / | / | / | /
O=[N+]([O-])c1ccc(C2CCCC/C2=N/OCc2ccccc2F)c([N+](=O)[O-])c1 (configuration not stated) | 12* | -2.9 | i | -8.7* | -19 | i | 121* | i
CC(NC(=O)Nc1ccc(Cl)cc1)C1CCCO1 (configuration not stated) | i | -0.34 | i | i | -3 | i | / | /
Cc1cccc(OCCCn2c(=O)sc3ccccc32)c1 | i | 0.04 | i | i | -12 | i | / | /
O=C(Cn1cnc2c(NCc3ccccc3)ncnc21)NCCCN1CCCC1=O | / | / | / | i | / | / | / | /
O=C1/C(=C/c2cccnc2)Sc2ccccc21 | i | -1.6 | i | -9.6* | -6 | i | 102* | i
O=C(O)CCC(=O)N1CN2CN(C(=O)CCC(=O)O)CC([N+](=O)[O-])(C2)C1 | i | -0.88 | i | i | -3 | i | / | /
C=CCOc1ccc2nnc(C)n2n1 | i | -0.67 | i | i | -9 | i | / | /
Cc1oc2c(Cl)c(Cl)c(O)c(CN(C)C)c2c1C(=O)c1ccc(Cl)cc1 | i | 0.48 | i | i | -12 | i | / | /
O=C(c1ccc(Cl)s1)N1CCN(c2ccccc2)CC1 | i | -1.1 | i | i | 0 | i | / | /
